From ChEMBL document CHEMBL4004830 (J Med Chem, 2017)
Calls of active or inactive are those of the source. The calls are words filed in the database; no cut-off is given here.

Tests used:
[1] = target: Serine/threonine-protein kinase 16 (Homo sapiens) (UniProt O75716); experiment: Inhibition of human STK16 (11 to 305 amino acid residues) expressed in bacterial expression system at 1 uM in presence of [gamma-33P]-ATP […]
Summary of the method: (§1)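 Broad kinome panel of 369 kinases screened at 1 µM test concentration.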

[2] = tested on: Mus musculus; experiment: Toxicity in nude BALB/c mouse xenografted with human MV4-11 cells assessed as overt toxicity at 100 mg/kg, po qd for 33 consecutive days and left untreated for another 50 days; format: organism-based; conditions: in vivo, 1200 h
[3] = tested on: MV4-11; experiment: Antitumor activity against human MV4-11 cells xenografted in nude BALB/c mouse assessed as tumor growth inhibition at 100 mg/kg, po qd administered for 33 consecutive days measured on day 50; format: functional, organism-based
[4] = Clearance in BALB/c mouse at 2 mg/kg, iv up to 24 hrs by LC-MS/MS analysis; format: ADME, organism-based; conditions: in vivo
[5] = Half life in BALB/c mouse at 2 mg/kg, iv up to 24 hrs by LC-MS/MS analysis; format: ADME, organism-based; conditions: in vivo
Summary of the method: (§2)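 Single-dose pharmacokinetics in male BALB/c mice, 2 mg/kg IV or 10 mg/kg PO.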

[6] = Dissociation constant, pKa of the compound by pH-metric titration method; format: physicochemical
[7] = Tmax in BALB/c mouse at 10 mg/kg administered via oral gavage measured up to 24 hrs by LC-MS/MS analysis; format: ADME, organism-based; conditions: in vivo
Summary of the method: (§3)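 Single-dose pharmacokinetics in male animals: albino Wistar rats given 5 mg/kg IV or 20 mg/kg PO, and BALB/c mice given 2 mg/kg IV or 10 mg/kg PO.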

[8] = species on record: Homo sapiens; experiment: Selectivity ratio of Ki for CDK2/cyclin A (unknown origin) to Ki for CDK4/cyclin D1 (unknown origin)
Summary of the method: (§4)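 Apparent Ki for each CDK–cyclin complex (CDK4–cyclin D1, CDK6–cyclin D3, CDK2–cyclin A) calculated from the half-maximal inhibition (IC50) and that kinase's Km(ATP). The selectivity ratio is the CDK2 Ki divided by the CDK4 or CDK6 Ki.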

[9] = target: CDK2/Cyclin A2 (Homo sapiens, UniProt P24941); experiment: Inhibition of CDK2/cyclin A (unknown origin) in presence of [gamma-33P]-ATP […]; format: protein-complex assay; conditions: read-out: Ki(app)
[10] = target: Cytochrome P450 2C19 (Homo sapiens, UniProt P33261); experiment: Inhibition of CYP2C19 in human liver microsomes using mephenytoin as substrate in presence of NADPH; format: ADME
Summary of the method: (§5)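 Human liver microsomes with NADPH and isoform-specific probe substrate (midazolam CYP3A4, dextromethorphan CYP2D6, ethoxyresorufin CYP1A, tolbutamide CYP2C9, mephenytoin CYP2C19); IC50 reported in µM.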

[11] = target: CDK6/cyclin D3 (Homo sapiens, UniProt Q00534); experiment: Inhibition of CDK6/cyclin D3 (unknown origin) in presence of [gamma-33P]-ATP […]; format: protein-complex assay; conditions: read-out: Ki(app)
[12] = species on record: Homo sapiens; experiment: Selectivity ratio of Ki for CDK2/cyclin A (unknown origin) to Ki for CDK6/cyclin D3 (unknown origin); summary of the method: as §4
[13] = Tmax in albino Wistar rat at 20 mg/kg administered via oral gavage measured up to 24 hrs by LC-MS/MS analysis; format: ADME, organism-based; conditions: in vivo; summary of the method: as §3
[14] = target: Dual specificity tyrosine-phosphorylation-regulated kinase 3 (Homo sapiens) (UniProt O43781); experiment: Inhibition of DYRK3 (unknown origin) at 1 uM in presence of [gamma-33P]-ATP […]; summary of the method: as §1
[15] = Apparent permeability co-efficient from basolateral to apical side in human Caco2 cells; format: ADME, cell-based; conditions: Caco-2
Summary of the method: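 Caco-2 monolayer assay measuring the apparent permeability coefficient (P_app, 10^-6 cm/s) in the A→B and B→A directions. Efflux ratio is the mean P_app B-A divided by the mean P_app A-B.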

[16] = Volume of distribution at steady state in BALB/c mouse at 2 mg/kg, iv up to 24 hrs by LC-MS/MS analysis; format: ADME, organism-based; conditions: in vivo, read-out: Vdss; summary of the method: as §3
[17] = Octanol/aqueous buffer partition co-efficient, log D of the compound at pH 7.4 by shake-flask method; format: physicochemical
[18] = target: Cyclin-dependent kinase 1/cyclin B1 (Homo sapiens) (UniProt P06493+P14635); experiment: Inhibition of CDK1/cyclin B (unknown origin) in presence of [gamma-33P]-ATP […]; format: protein-complex assay
[19] = target: CDK9/cyclin T1 (Homo sapiens, UniProt P50750); experiment: Inhibition of CDK9/cyclin T1 (unknown origin) in presence of [gamma-33P]-ATP […]; format: protein-complex assay; conditions: read-out: Ki(app)
[20] = target: Voltage-gated inwardly rectifying potassium channel KCNH2 (Homo sapiens, UniProt Q12809); experiment: Inhibition of human ERG expressed in CHO cells by patch clamp electrophysiology; format: cell-based
Summary of the method: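 Cardiac toxicity assay in CHO cells expressing hERG; IC50 determined.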

[21] = Half life in BALB/c mouse at 10 mg/kg administered via oral gavage measured up to 24 hrs by LC-MS/MS analysis; format: ADME, organism-based; conditions: in vivo; summary of the method: as §2
[22] = target: Cytochrome P450 2D6 (Homo sapiens, UniProt P10635); experiment: Inhibition of CYP2D6 in human liver microsomes using dextromethorphan as substrate in presence of NADPH; format: ADME; summary of the method: as §5
[23] = tested on: Mus musculus; experiment: Toxicity in nude BALB/c mouse assessed as overt toxicity at 20 to 100 mg/kg, po qd measured up to 14 days post dose; format: organism-based; conditions: in vivo, 336 h
[24] = tested on: MV4-11; experiment: Cell cycle arrest in human MV4-11 cells assessed as accumulation at S phase at GI50 after 24 hrs by propidium iodide staining based flow cytometry (reference value: 21.97%); format: functional
Summary of the method: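 MV4-11 cells were treated with increasing concentrations for 24 h. Cells were then harvested, fixed and stained with propidium iodide before flow cytometric cell cycle analysis.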

[25] = tested on: LNCaP C4-2B; experiment: Growth inhibition of human C4-2B cells after 72 hrs by resazurin or MTT assay; format: functional
[26] = tested on: MV4-11; experiment: Effect on total Rb protein levels in human MV4-11 cells at GI50 after 12 to 24 hrs by Western blot analysis; format: cell-based
Summary of the method: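 MV4-11 cells were treated for 12 or 24 h, then analysed by Western blot for Rb, including phospho-Ser780. β-Actin served as the loading control. Data are representative of two independent experiments.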

[27] = tested on: MV4-11; experiment: Cell cycle arrest in human MV4-11 cells assessed as accumulation at G2/M phase at 0.04 uM after 24 hrs by propidium iodide staining based flow cytometry (reference value: 17.94%); format: functional
[28] = tested on: MV4-11; experiment: Cell cycle arrest in human MV4-11 cells assessed as accumulation at sub-G1 phase at 0.20 uM after 24 hrs by propidium iodide staining based flow cytometry (reference value: 1.99%); format: functional
[29] = tested on: MV4-11; experiment: Cell cycle arrest in human MV4-11 cells assessed as accumulation at G2/M phase at 0.20 uM after 24 hrs by propidium iodide staining based flow cytometry (reference value: 17.94%); format: functional
[30] = tested on: MV4-11; experiment: Cell cycle arrest in human MV4-11 cells assessed as accumulation at S phase at 0.20 uM after 24 hrs by propidium iodide staining based flow cytometry (reference value: 19.07%); format: functional
[31] = tested on: MV4-11; experiment: Cell cycle arrest in human MV4-11 cells assessed as accumulation at S phase at 0.40 uM after 24 hrs by propidium iodide staining based flow cytometry (reference value: 19.07%); format: functional

Cyclin-dependent kinase 1/cyclin B1 (Homo sapiens), sequence (P06493 whole entry, looked up): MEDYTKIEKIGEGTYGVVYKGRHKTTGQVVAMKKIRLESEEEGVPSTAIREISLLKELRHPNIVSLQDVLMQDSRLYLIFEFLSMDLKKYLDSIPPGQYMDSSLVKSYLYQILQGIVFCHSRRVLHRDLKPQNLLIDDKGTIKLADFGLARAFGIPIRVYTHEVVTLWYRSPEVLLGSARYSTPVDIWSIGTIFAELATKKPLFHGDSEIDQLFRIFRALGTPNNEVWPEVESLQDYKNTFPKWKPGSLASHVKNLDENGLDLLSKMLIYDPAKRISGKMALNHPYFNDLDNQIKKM
Cyclin-dependent kinase 1/cyclin B1 (Homo sapiens), sequence (P14635 whole entry, looked up): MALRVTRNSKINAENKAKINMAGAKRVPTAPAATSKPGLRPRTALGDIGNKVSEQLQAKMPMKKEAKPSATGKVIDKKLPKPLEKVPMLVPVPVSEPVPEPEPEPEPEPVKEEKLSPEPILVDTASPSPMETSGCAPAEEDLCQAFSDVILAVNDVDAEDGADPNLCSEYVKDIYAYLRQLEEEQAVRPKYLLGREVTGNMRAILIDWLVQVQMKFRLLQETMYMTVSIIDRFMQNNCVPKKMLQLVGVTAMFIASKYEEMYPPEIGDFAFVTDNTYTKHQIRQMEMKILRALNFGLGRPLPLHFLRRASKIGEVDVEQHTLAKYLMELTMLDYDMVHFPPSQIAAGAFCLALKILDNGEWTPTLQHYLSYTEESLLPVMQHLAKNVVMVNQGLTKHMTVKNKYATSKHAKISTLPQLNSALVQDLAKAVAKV
Cytochrome P450 2D6, sequence (P10635 whole entry): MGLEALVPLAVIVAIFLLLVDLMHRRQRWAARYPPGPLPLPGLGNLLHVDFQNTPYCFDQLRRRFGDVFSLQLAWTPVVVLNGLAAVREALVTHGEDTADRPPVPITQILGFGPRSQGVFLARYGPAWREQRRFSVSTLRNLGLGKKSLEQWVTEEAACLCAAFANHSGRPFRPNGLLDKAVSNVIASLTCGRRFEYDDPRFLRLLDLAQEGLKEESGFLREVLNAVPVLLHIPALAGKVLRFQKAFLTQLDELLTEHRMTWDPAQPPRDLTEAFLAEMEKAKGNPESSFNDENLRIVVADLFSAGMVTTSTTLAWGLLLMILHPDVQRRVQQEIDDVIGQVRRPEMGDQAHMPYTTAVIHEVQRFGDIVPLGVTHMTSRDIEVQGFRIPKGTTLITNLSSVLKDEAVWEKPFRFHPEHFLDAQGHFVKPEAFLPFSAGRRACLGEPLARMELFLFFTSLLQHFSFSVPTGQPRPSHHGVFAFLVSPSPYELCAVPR
CDK6/cyclin D3, sequence (P30281 whole entry): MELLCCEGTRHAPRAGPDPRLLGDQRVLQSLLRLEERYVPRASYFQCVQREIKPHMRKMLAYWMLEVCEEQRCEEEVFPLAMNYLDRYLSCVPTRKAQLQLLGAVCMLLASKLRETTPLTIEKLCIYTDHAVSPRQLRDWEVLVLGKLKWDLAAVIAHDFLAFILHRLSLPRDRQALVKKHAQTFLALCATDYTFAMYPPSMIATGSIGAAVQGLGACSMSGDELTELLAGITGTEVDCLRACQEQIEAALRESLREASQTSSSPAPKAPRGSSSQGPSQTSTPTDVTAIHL
CDK6/cyclin D3, sequence (Q00534 whole entry): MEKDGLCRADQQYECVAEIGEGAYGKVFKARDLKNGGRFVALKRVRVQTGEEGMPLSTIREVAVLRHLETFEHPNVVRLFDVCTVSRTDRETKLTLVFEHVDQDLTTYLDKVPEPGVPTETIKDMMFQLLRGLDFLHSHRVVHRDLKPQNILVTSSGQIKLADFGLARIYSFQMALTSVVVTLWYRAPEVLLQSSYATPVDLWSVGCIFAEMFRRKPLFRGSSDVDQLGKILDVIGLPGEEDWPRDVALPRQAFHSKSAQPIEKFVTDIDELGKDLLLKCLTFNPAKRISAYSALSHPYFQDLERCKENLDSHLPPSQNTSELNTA
Serine/threonine-protein kinase 16 (Homo sapiens), sequence (O75716 whole entry, the tested form may be a part): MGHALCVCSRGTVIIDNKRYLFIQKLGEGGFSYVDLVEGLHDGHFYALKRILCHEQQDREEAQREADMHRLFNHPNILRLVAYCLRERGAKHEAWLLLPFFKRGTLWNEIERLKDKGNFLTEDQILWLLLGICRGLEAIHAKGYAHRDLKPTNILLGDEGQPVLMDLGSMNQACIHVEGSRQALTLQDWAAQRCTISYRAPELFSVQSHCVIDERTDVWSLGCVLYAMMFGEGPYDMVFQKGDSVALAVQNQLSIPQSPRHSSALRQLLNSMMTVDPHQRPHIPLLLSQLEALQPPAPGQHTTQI
Voltage-gated inwardly rectifying potassium channel KCNH2, sequence (Q12809 whole entry): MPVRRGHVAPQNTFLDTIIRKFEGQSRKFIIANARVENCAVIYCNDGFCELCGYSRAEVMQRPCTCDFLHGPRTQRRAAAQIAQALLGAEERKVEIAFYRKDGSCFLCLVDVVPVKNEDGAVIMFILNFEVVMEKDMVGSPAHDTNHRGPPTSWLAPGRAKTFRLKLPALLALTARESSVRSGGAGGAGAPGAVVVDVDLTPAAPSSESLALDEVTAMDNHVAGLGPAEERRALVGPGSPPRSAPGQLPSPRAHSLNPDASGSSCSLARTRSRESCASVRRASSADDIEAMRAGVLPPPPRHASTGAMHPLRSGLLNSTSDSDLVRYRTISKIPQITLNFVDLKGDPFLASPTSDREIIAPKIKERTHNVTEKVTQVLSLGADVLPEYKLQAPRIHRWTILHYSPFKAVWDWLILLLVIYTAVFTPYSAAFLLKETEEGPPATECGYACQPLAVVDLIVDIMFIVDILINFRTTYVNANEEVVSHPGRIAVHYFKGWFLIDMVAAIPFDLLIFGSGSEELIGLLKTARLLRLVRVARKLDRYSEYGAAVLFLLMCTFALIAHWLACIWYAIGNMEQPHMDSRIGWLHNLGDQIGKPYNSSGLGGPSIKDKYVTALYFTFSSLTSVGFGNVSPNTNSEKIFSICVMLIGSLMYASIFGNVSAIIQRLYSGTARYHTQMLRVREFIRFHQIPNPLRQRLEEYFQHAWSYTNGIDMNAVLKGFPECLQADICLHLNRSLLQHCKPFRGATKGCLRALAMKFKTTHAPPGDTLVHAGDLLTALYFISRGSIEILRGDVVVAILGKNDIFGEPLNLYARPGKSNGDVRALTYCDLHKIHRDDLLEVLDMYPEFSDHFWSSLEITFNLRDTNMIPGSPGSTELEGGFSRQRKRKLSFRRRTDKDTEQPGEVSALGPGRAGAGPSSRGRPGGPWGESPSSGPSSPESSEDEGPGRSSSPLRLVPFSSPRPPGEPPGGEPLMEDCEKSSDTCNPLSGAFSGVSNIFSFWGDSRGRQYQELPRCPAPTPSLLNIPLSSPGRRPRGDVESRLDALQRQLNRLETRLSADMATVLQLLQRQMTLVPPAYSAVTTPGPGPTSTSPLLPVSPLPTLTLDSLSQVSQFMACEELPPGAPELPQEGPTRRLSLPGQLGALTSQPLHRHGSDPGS
Dual specificity tyrosine-phosphorylation-regulated kinase 3 (Homo sapiens), sequence (O43781 whole entry): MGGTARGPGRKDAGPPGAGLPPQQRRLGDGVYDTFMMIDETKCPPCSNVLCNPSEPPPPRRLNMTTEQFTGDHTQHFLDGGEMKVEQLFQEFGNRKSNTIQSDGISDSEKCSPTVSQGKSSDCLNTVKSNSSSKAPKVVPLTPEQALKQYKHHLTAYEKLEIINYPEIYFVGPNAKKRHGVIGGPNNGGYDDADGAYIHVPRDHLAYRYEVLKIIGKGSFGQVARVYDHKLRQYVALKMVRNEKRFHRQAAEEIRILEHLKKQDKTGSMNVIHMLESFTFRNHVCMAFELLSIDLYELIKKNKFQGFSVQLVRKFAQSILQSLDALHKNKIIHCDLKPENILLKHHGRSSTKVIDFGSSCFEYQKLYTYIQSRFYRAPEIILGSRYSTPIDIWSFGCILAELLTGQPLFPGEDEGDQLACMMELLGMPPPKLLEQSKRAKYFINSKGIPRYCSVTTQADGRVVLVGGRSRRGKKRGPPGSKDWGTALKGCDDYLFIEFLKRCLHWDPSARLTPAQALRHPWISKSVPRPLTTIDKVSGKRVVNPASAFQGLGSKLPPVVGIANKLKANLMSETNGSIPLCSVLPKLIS
CDK9/cyclin T1, sequence (O60563 whole entry): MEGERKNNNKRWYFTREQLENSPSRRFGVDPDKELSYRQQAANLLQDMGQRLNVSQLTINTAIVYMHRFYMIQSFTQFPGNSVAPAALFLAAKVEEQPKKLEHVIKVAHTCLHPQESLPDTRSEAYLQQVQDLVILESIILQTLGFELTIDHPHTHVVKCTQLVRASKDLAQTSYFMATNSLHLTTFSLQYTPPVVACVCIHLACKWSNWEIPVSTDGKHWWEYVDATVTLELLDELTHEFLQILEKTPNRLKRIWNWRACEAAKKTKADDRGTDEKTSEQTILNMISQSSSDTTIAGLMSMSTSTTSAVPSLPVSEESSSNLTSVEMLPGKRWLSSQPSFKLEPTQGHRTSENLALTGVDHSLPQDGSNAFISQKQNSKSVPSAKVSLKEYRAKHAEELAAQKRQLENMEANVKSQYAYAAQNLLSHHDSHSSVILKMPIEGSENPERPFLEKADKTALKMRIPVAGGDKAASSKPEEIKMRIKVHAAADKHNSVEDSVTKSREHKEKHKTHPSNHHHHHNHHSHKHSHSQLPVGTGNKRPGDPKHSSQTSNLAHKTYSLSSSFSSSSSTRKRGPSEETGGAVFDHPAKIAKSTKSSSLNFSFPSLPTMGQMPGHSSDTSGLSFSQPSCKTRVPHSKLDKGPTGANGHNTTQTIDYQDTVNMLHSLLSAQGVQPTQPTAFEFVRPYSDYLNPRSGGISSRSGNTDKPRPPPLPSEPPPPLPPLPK
CDK9/cyclin T1, sequence (P50750 whole entry): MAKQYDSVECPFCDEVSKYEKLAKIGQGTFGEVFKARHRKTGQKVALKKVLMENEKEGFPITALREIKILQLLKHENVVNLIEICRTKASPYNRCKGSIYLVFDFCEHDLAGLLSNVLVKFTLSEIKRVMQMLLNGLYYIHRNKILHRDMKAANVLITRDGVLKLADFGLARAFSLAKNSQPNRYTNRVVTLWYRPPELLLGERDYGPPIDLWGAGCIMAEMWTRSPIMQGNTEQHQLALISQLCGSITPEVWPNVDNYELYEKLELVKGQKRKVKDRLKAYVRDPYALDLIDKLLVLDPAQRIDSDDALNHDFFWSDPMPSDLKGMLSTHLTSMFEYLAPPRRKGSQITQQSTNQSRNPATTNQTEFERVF

Which inhibition [1] does the source give for `Cc1nc(NC2CCCC2)sc1-c1ccnc(Nc2ccc(N3CCOCC3)cn2)n1` here?
The inhibition was “Active”.

What about the Activity [2] of the same compound?
The Activity was “Non-Toxic”.

And the TGI [3]?
Its TGI is “Active”.

And the clearance [4]?
Its clearance is 58.3 mL/min/kg.

What about the half-life [5] of the same compound?
Its half-life is 1.7 h.

And the pKa [6]?
Its pKa is 3.98 to 5.68.

What about the Tmax [7] of the same compound?
The Tmax was 2 h.

What about the Ratio Ki [8] of the same compound?
Its Ratio Ki is greater than 1200.

And the Ki [9]?
Its Ki is 4.68 µM.

What about the IC50 [10] of the same compound?
The IC50 was greater than 25 µM.

What about the Ki [11] of the same compound?
The Ki was 0.03 µM.

And the Ratio Ki [12]?
Its Ratio Ki is 156.

And the Tmax [13]?
The Tmax was 3.7 h.

What about the inhibition [14] of the same compound?
The inhibition was “Active”.

What about the Papp B→A [15] of the same compound?
Its Papp B→A is 3.98 ×10⁻⁶ cm/s.

And the Vd [16]?
The Vd was 5.6 L/kg.

What about the logD [17] of the same compound?
Its logD is 4.4.

What about the “Ki(app)” value [18] of the same compound?
The value was “inactive”.

And the Ki [19]?
The Ki was greater than 5 µM.

What about the IC50 [20] of the same compound?
Its IC50 is greater than 10 µM.

And the half-life [21]?
Its half-life is 5 h.

What about the IC50 [22] of the same compound?
Its IC50 is greater than 25 µM.

What about the Activity [23] of the same compound?
The Activity was “Non-Toxic”.

And the Activity [24]?
Its Activity is 17.77%.

What about the GI50 [25] of the same compound?
Its GI50 is greater than 10 µM.

With `CC(=O)c1c(C)c2cnc(Nc3ccc(N4CCNCC4)cn3)nc2n(C2CCCC2)c1=O` [PALBOCICLIB] as the compound, how does the Activity [26] read?
The Activity was “Toxic”.

And the Activity [27]?
The Activity was 13.4%.

What about the Activity [28] of the same compound?
Its Activity is 4.22%.

And the Activity [29]?
Its Activity is 5.74%.

What about the Activity [30] of the same compound?
Its Activity is 9.33%.

What about the Activity [31] of the same compound?
The Activity was 6.02%.

And the Activity [24]?
The Activity was 12.18%.

What about the GI50 [25] of the same compound?
Its GI50 is 4.15 µM.
